What was measured:
[1] = target: Carbonic anhydrase 1 (Homo sapiens) (UniProt P00915); experiment: Activation of recombinant human carbonic anhydrase 1 incubated for 15 mins prior to testing by stopped flow CO2 hydrase assay
In short: (§1)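 CO2 hydration followed 5–10 s in stopped-flow instrument; phenol red 0.2 mM read at 557 nm; 10 mM HEPES pH 7.4, 0.1 M NaClO4 for ionic strength; saturated CO2 solutions in water at 25°C as substrate. Activator stocks 10 mM in assay buffer, diluted down to 0.01 nM; enzyme and activator preincubated 15 min at room temperature. Activation constant from competitive steady-state equation.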

[2] = target: Carbonic anhydrase 2 (Homo sapiens) (UniProt P00918); experiment: Activation of recombinant human carbonic anhydrase 2 incubated for 15 mins prior to testing by stopped flow CO2 hydrase assay; in short: as §1

Chain of Carbonic anhydrase 1 (Homo sapiens) (P00915 2-261 limits assumed): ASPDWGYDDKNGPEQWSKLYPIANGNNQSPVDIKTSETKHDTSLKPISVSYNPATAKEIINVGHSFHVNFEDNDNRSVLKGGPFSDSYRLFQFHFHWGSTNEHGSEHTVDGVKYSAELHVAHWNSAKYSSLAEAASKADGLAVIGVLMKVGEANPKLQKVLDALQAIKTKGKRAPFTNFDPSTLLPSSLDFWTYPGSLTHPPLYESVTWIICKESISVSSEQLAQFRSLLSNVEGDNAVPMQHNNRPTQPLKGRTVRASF

Row | KA [1] | KA [2] | SMILES
1 | 0.94 nM | 0.05 nM | Nc1ncn(C(=O)Nc2ccc(Cc3ccc(NC(=O)n4cnc(N)n4)cc3)cc2)n1
2 | 0.81 nM | 14.1 nM | Nc1ncn(C(=O)Nc2ccc(-c3ccc(NC(=O)n4cnc(N)n4)cc3)cc2)n1
3 | 637 nM | 1680 nM | COc1cc(-c2ccc(NC(=O)n3cnc(N)n3)c(OC)c2)ccc1NC(=O)n1cnc(N)n1
4 | 74 nM | 91 nM | Nc1ncn(C(=O)NCCCCNC(=O)n2cnc(N)n2)n1
5 | 65 nM | 0.12 nM | Nc1ncn(C(=O)Nc2ccc(NC(=O)n3cnc(N)n3)cc2)n1
6 | 4.2 nM | 826 nM | Cc1ccc(NC(=O)n2cnc(N)n2)cc1NC(=O)n1cnc(N)n1

The next lines start with the compound.

Row | SMILES | KA [1] | KA [2]
7 | CC1(C)CC(NC(=O)n2cnc(N)n2)CC(C)(CNC(=O)n2cnc(N)n2)C1 (stereo not drawn) | 993 nM | 1570 nM
8 | Nc1ncn(C(=O)NCCCCCCNC(=O)n2cnc(N)n2)n1 | 42 nM | 14.6 nM
9 | Nc1ncn(C(=O)NCCCCCCCCCCCCNC(=O)n2cnc(N)n2)n1 | 982 nM | 79 nM
10 | O=C(O)c1ncn(C(=O)NCCCCCCNC(=O)n2cnc(C(=O)O)n2)n1 | 13.7 nM | 6700 nM
11 | CCCCNC(=O)n1cnc(N)n1 | 6.1 nM | 1.7 nM
12 | CCCCCCNC(=O)n1cnc(N)n1 | 123 nM | 345 nM
13 | CCCCCCCCCCCCCCCCCCNC(=O)n1cnc(N)n1 | 987 nM | 1680 nM
14 | Nc1ncn(C(=O)NCCCCCCCCNC(=O)n2cnc(N)n2)n1 | 11.1 nM | 65 nM

Source: ChEMBL document CHEMBL4000247, “Carbonic anhydrases activation with 3-amino-1H-1,2,4-triazole-1-carboxamides: Discovery of subnanomolar isoform II activators” (Bioorg Med Chem, 2017)
